Reference: ChEMBL document CHEMBL1136627, “Discovery of novel neuronal voltage-dependent calcium channel blockers based on emopamil left hand as a bioactive template” (Bioorg Med Chem Lett, 2003)
pIC50: −log10 of the molar value.

Experiments:
[1] = Neuronal voltage-dependent calcium channel (VDCC) inhibitory activity determined in rat cortical synaptosomes; assay type: subcellular, Brain
In short: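 Rat cortical synaptosomes depolarized with KCl; rise in intracellular Ca2+ measured fluorimetrically with Fura2; IC50 (µM) for inhibition of the KCl-elicited [Ca2+]i elevation; racemic test compounds.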

Mus musculus = assay: Anti seizure activity was evaluated in the audiogenic seizure model using DBA/2 mice at 10 mg/kg (iv); assay type: functional
In short: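 DBA/2 mice given test compound iv at 10 mg/kg; 5 min later each mouse placed singly under a perspex dome and exposed to sound (100 dB, 11 kHz) continued for 60 s; scored for sound-induced tonic convulsion.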

Compound: CC(C)C(C#N)(CCCN1CCN(C)CC1)c1ccccc1 (stereo unspecified)
- pIC50 [1]: < 4.80

Compound: CC(C)C(C#N)(CCCN1CCN(CCOc2ccc(N)cc2)CC1)c1ccccc1 (stereo unspecified)
- pIC50 [1]: 4.89

Compound: CC(C)C(C#N)(CCCN1CCN(CCOc2cccc(C#N)c2)CC1)c1ccccc1 (stereo unspecified)
- pIC50 [1]: 5.11

Compound: CC(C)C(C#N)(CCCN1CCN(CCOc2ccncc2)CC1)c1ccccc1 (stereo unspecified)
- pIC50 [1]: < 4.80

Compound: CC(C)C(C#N)(CCCN1CCN(CCOc2ccc(F)c(F)c2)CC1)c1ccccc1 (stereo unspecified)
- pIC50 [1]: 5.28

Compound: CC(C)C(C#N)(CCCN1CCN(CCOc2ccc(Cl)cc2)CC1)c1ccccc1 (stereo unspecified)
- pIC50 [1]: 5.47

Compound: CC(C)C(C#N)(CCCN1CCN(c2ccccc2)CC1)c1ccccc1 (stereo unspecified)
- pIC50 [1]: < 4.80

Compound: CC(C)C(C#N)(CCCN1CCN(CCOc2ccccc2C#N)CC1)c1ccccc1 (stereo unspecified)
- pIC50 [1]: 4.80

Compound: CC(C)C(C#N)(CCCN1CCN(CCOc2cccc3ccccc23)CC1)c1ccccc1 (stereo unspecified)
- pIC50 [1]: 5.60

Compound: CC(C)C(C#N)(CCCN1CCNCC1)c1ccccc1 (stereo unspecified)
- pIC50 [1]: < 4.80

Compound: CC(C)C(C#N)(CCCN1CCN(CCOc2ccccc2F)CC1)c1ccccc1 (stereo unspecified)
- pIC50 [1]: 5.03

Compound: CC(C)C(C#N)(CCCN1CCN(CCOc2ccc(F)cc2)CC1)c1ccccc1 (stereo unspecified)
- pIC50 [1]: 5.23
- Protection (Mus musculus): 100%

Compound: CC(C)C(C#N)(CCCN1CCN(CCOc2ccccn2)CC1)c1ccccc1 (stereo unspecified)
- pIC50 [1]: < 4.80

Compound: CC(C)C(C#N)(CCCN1CCN(Cc2ccccc2)CC1)c1ccccc1 (stereo unspecified)
- pIC50 [1]: 4.92

Compound: CC(C)C(C#N)(CCCN1CCN(CCCc2ccccc2)CC1)c1ccccc1 (stereo unspecified)
- pIC50 [1]: 5.35

Compound: C#CCCCCN1CCN(CCCC(C#N)(c2ccccc2)C(C)C)CC1 (stereo unspecified)
- pIC50 [1]: < 4.80

Compound: CC(C)C(C#N)(CCCN1CCN(CCOc2ccc(N(C)C)cc2)CC1)c1ccccc1 (stereo unspecified)
- pIC50 [1]: < 4.80

Compound: COc1ccc(OCCN2CCN(CCCC(C#N)(c3ccccc3)C(C)C)CC2)cc1 (stereo unspecified)
- pIC50 [1]: 5.02

Compound: CC(C)C(C#N)(CCCN1CCN(CCOc2ccc(C#N)cc2)CC1)c1ccccc1 (stereo unspecified)
- pIC50 [1]: 4.89

Compound: CC(C)C(C#N)(CCCN1CCN(CCc2ccccc2)CC1)c1ccccc1 (stereo unspecified)
- pIC50 [1]: 5.11

Compound: CC(C)C(C#N)(CCCN1CCN(CCOc2cccc(F)c2)CC1)c1ccccc1 (stereo unspecified)
- pIC50 [1]: 5.21

Compound: CC(C)C(C#N)(CCCN(C)CCc1ccccc1)c1ccccc1 (stereo unspecified) [EMOPAMIL]
- pIC50 [1]: 4.55

Compound: CC(C)C(C#N)(CCCN1CCN(CCOc2cccnc2)CC1)c1ccccc1 (stereo unspecified)
- pIC50 [1]: < 4.80

Compound: CC(C)C(C#N)(CCCN1CCN(CCOc2ccc([N+](=O)[O-])cc2)CC1)c1ccccc1 (stereo unspecified)
- pIC50 [1]: 5.12

Compound: CC(C)C(C#N)(CCCN1CCN(CCO)CC1)c1ccccc1 (stereo unspecified)
- pIC50 [1]: < 4.80
